{"source": "ChEMBL document CHEMBL4396897", "about": "“Potent 5-Cyano-6-phenyl-pyrimidin-Based Derivatives Targeting DCN1-UBE2M Interaction” (J Med Chem, 2019)", "key": {"ECa-109 cell line": {"tested_on": "ECa-109 cell line", "experiment": "Antiproliferative activity against human EC109 after 72 hrs by MTT assay", "format": "functional, cell-based", "how_it_was_run": "(§1)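 MTT viability assay: cells seeded at 2~5×10^3 per well, exposed to serial dilutions of compound for 72h, then MTT (5 mg/mL in PBS) added for 4h at 37°C. Formazan dissolved in DMSO and read at 490nm. IC50 reported as mean ± SD of three independent experiments.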"}, "A549 [1]": {"tested_on": "A549", "experiment": "Induction of apoptosis in human A549 cells assessed as late apoptotic cells at 2.5 uM after 48 hrs by Annexin V-FITC/propidium iodide staining based flow cytometry (reference value: 2.61%)", "format": "functional"}, "NCI-H1975 [2]": {"tested_on": "NCI-H1975", "experiment": "Induction of apoptosis in human NCI-NCI-H1975 cells assessed as early apoptotic cells at 10 uM after 48 hrs by Annexin V-FITC/propidium iodide staining based flow cytometry (reference value: 2.47%)", "format": "functional"}, "NCI-H1975 [3]": {"tested_on": "NCI-H1975", "experiment": "Induction of apoptosis in human NCI-NCI-H1975 cells assessed as viable cells at 5 uM after 48 hrs by Annexin V-FITC/propidium iodide staining based flow cytometry (reference value: 96.1%)", "format": "functional", "conditions": "NCI-H1975, 48 h, read-out: Activity"}, "A549 [4]": {"tested_on": "A549", "experiment": "Induction of apoptosis in human A549 cells assessed as late apoptotic cells at 5 uM after 48 hrs by Annexin V-FITC/propidium iodide staining based flow cytometry (reference value: 2.61%)", "format": "functional"}, "NCI-H1975 [5]": {"tested_on": "NCI-H1975", "experiment": "Induction of apoptosis in human NCI-NCI-H1975 cells assessed as early apoptotic cells at 5 uM after 48 hrs by Annexin V-FITC/propidium iodide staining based flow cytometry (reference value: 2.47%)", "format": "functional"}, "NCI-H1975 [6]": {"tested_on": "NCI-H1975", "experiment": "Inhibition of colony formation in human […] cells after 7 days by crystal violet staining based microscopic analysis", "format": "functional, cell-based", "how_it_was_run": "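H1975, PC9 and A549 cells seeded at 1×10^3 cells per well and cultured overnight, then given fresh medium with compound at 0, 0.625, 1.25, 2.5, 5 or 10μM for 7 days. Cells fixed, stained with 0.1% crystal violet and imaged by microscopy; dye then dissolved and read on a plate reader. Three experiments; means ± SD.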"}, "PC-9 [7]": {"tested_on": "PC-9", "experiment": "Induction of apoptosis in human PC9 cells assessed as early apoptotic cells at 2.5 uM after 48 hrs by Annexin V-FITC/propidium iodide staining based flow cytometry (reference value: 1.36%)", "format": "functional", "how_it_was_run": "(§2)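 PC9 cells seeded in 6-well plates (1~2×10^6 cells/mL), incubated overnight, then exposed to 0, 2.5, 5 or 10µM compound for 48h. Harvested cells stained with Annexin-V-FITC/PI for 30 min and analysed by flow cytometry. Three individual experiments; means ± SD.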"}, "GES1": {"tested_on": "GES1", "experiment": "Antiproliferative activity against human GES-1 after 72 hrs by MTT assay", "format": "cell-based", "conditions": "ges1, 72 h", "how_it_was_run": "as §1"}, "A549 [8]": {"tested_on": "A549", "experiment": "Induction of apoptosis in human A549 cells assessed as viable cells at 5 uM after 48 hrs by Annexin V-FITC/propidium iodide staining based flow cytometry (reference value: 92.9%)", "format": "functional", "conditions": "A549, 48 h, read-out: Activity"}, "A549 [9]": {"tested_on": "A549", "experiment": "Induction of apoptosis in human A549 cells assessed as early apoptotic cells at 5 uM after 48 hrs by Annexin V-FITC/propidium iodide staining based flow cytometry (reference value: 3.63%)", "format": "functional"}, "NCI-H1975 [10]": {"tested_on": "NCI-H1975", "experiment": "Induction of apoptosis in human NCI-NCI-H1975 cells assessed as late apoptotic cells at 10 uM after 48 hrs by Annexin V-FITC/propidium iodide staining based flow cytometry (reference value: 0.46%)", "format": "functional"}, "NCI-H1975 [11]": {"tested_on": "NCI-H1975", "experiment": "Induction of apoptosis in human NCI-NCI-H1975 cells assessed as late apoptotic cells at 5 uM after 48 hrs by Annexin V-FITC/propidium iodide staining based flow cytometry (reference value: 0.46%)", "format": "functional"}, "NCI-H1975 [12]": {"tested_on": "NCI-H1975", "experiment": "Effect on NQO1 accumulation in human NCI-H1975 cells transfected with DCN1 siRNA3 by densitometric method", "format": "functional, cell-based", "how_it_was_run": "(§3)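 H1975 or PC9 cells seeded in 6-well plates for 16-24h, transfected with DCN1 siRNA#3 by lipofection, with or without compound, and collected three days later. Western blot for Cullin3, DCN1, NRF2, HO-1 and NQO1, with densitometry normalized to GAPDH. Three individual experiments, means ± SD.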"}, "PC-9 [13]": {"tested_on": "PC-9", "experiment": "Induction of apoptosis in human PC9 cells assessed as early apoptotic cells at 10 uM after 48 hrs by Annexin V-FITC/propidium iodide staining based flow cytometry (reference value: 1.36%)", "format": "functional", "how_it_was_run": "as §2"}, "PC-9 [14]": {"tested_on": "PC-9", "experiment": "Induction of apoptosis in human PC9 cells assessed as viable cells at 2.5 uM after 48 hrs by Annexin V-FITC/propidium iodide staining based flow cytometry (reference value: 95.7%)", "format": "functional", "conditions": "PC-9, 48 h, read-out: Activity", "how_it_was_run": "as §2"}, "NCI-H1975 [15]": {"tested_on": "NCI-H1975", "experiment": "Effect on NRF2 accumulation in human NCI-H1975 cells transfected with DCN1 siRNA3 by densitometric method", "format": "functional, cell-based", "how_it_was_run": "as §3"}, "PC-9 [16]": {"tested_on": "PC-9", "experiment": "Effect on NRF2 accumulation in human PC9 cells transfected with DCN1 siRNA3 by densitometric method", "format": "functional, cell-based", "how_it_was_run": "as §3"}, "NCI-H1975 [17]": {"tested_on": "NCI-H1975", "experiment": "Effect on Cullin3 neddylation in human NCI-H1975 cells transfected with DCN1 siRNA3 by densitometric method", "format": "functional, cell-based", "how_it_was_run": "as §3"}, "A549 [18]": {"tested_on": "A549", "experiment": "Induction of apoptosis in human A549 cells assessed as viable cells at 2.5 uM after 48 hrs by Annexin V-FITC/propidium iodide staining based flow cytometry (reference value: 92.9%)", "format": "functional", "conditions": "A549, 48 h, read-out: Activity"}, "PC-9 [19]": {"tested_on": "PC-9", "experiment": "Induction of apoptosis in human PC9 cells assessed as viable cells at 10 uM after 48 hrs by Annexin V-FITC/propidium iodide staining based flow cytometry (reference value: 95.7%)", "format": "functional", "conditions": "PC-9, 48 h, read-out: Activity", "how_it_was_run": "as §2"}, "PC-9 [20]": {"tested_on": "PC-9", "experiment": "Induction of apoptosis in human PC9 cells assessed as viable cells at 5 uM after 48 hrs by Annexin V-FITC/propidium iodide staining based flow cytometry (reference value: 95.7%)", "format": "functional", "conditions": "PC-9, 48 h, read-out: Activity", "how_it_was_run": "as §2"}, "PC-9 [21]": {"tested_on": "PC-9", "experiment": "Induction of apoptosis in human PC9 cells assessed as early apoptotic cells at 5 uM after 48 hrs by Annexin V-FITC/propidium iodide staining based flow cytometry (reference value: 1.36%)", "format": "functional", "how_it_was_run": "as §2"}, "NCI-H1975 [22]": {"tested_on": "NCI-H1975", "experiment": "Induction of apoptosis in human NCI-NCI-H1975 cells assessed as late apoptotic cells at 2.5 uM after 48 hrs by Annexin V-FITC/propidium iodide staining based flow cytometry (reference value: 0.46%)", "format": "functional"}, "KYSE-70 cell line": {"tested_on": "KYSE-70 cell line", "experiment": "Antiproliferative activity against human KYSE-70 after 72 hrs by MTT assay", "format": "functional, cell-based", "conditions": "KYSE-70, 72 h", "how_it_was_run": "as §1"}, "A549 [23]": {"tested_on": "A549", "experiment": "Induction of apoptosis in human A549 cells assessed as early apoptotic cells at 10 uM after 48 hrs by Annexin V-FITC/propidium iodide staining based flow cytometry (reference value: 3.63%)", "format": "functional"}, "A549 [24]": {"tested_on": "A549", "experiment": "Induction of apoptosis in human A549 cells assessed as late apoptotic cells at 10 uM after 48 hrs by Annexin V-FITC/propidium iodide staining based flow cytometry (reference value: 2.61%)", "format": "functional"}, "NCI-H1975 [25]": {"tested_on": "NCI-H1975", "experiment": "Induction of apoptosis in human NCI-NCI-H1975 cells assessed as necrotic cells at 10 uM after 48 hrs by Annexin V-FITC/propidium iodide staining based flow cytometry (reference value: 0.94%)", "format": "functional"}, "PC-9 [26]": {"tested_on": "PC-9", "experiment": "Induction of apoptosis in human PC9 cells assessed as late apoptotic cells at 5 uM after 48 hrs by Annexin V-FITC/propidium iodide staining based flow cytometry (reference value: 1.57%)", "format": "functional"}, "A549 [27]": {"tested_on": "A549", "experiment": "Induction of apoptosis in human A549 cells assessed as viable cells at 10 uM after 48 hrs by Annexin V-FITC/propidium iodide staining based flow cytometry (reference value: 92.9%)", "format": "functional", "conditions": "A549, 48 h, read-out: Activity"}}, "note": "Activity calls are given as the source filed them. The calls are words filed in the database; no cut-off is given here.", "data": [{"smiles": "C#CCSc1nc(Sc2nccs2)c(C#N)c(-c2ccc(C)cc2)n1", "values": [{"measurement": "Activity", "setting": "ECa-109 cell line", "result": "Active"}, {"measurement": "Activity", "setting": "A549 [1]", "result": 10.3, "unit": "%"}, {"measurement": "Activity", "setting": "NCI-H1975 [2]", "result": 33.2, "unit": "%"}, {"measurement": "viability at 5 µM", "setting": "NCI-H1975 [3]", "result": 37.7, "unit": "%"}, {"measurement": "Activity", "setting": "A549 [4]", "result": 31.6, "unit": "%"}, {"measurement": "Activity", "setting": "NCI-H1975 [5]", "result": 28.4, "unit": "%"}, {"measurement": "inhibition", "setting": "NCI-H1975 [6]", "result": "Dose-dependent effect"}, {"measurement": "Activity", "setting": "PC-9 [7]", "result": 0.64, "unit": "%"}, {"measurement": "Activity", "setting": "GES1", "result": "Non-Toxic"}, {"measurement": "viability at 5 µM", "setting": "A549 [8]", "result": 52.6, "unit": "%"}, {"measurement": "Activity", "setting": "A549 [9]", "result": 8.75, "unit": "%"}, {"measurement": "Activity", "setting": "NCI-H1975 [10]", "result": 46.9, "unit": "%"}, {"measurement": "Activity", "setting": "NCI-H1975 [11]", "result": 29, "unit": "%"}, {"measurement": "Activity", "setting": "NCI-H1975 [12]", "result": "inactive"}, {"measurement": "Activity", "setting": "PC-9 [13]", "result": 1.97, "unit": "%"}, {"measurement": "viability at 2.5 µM", "setting": "PC-9 [14]", "result": 69.3, "unit": "%"}, {"measurement": "Activity", "setting": "NCI-H1975 [15]", "result": "inactive"}, {"measurement": "Activity", "setting": "PC-9 [16]", "result": "inactive"}, {"measurement": "Activity", "setting": "NCI-H1975 [17]", "result": "inactive"}, {"measurement": "viability at 2.5 µM", "setting": "A549 [18]", "result": 82.2, "unit": "%"}, {"measurement": "viability at 10 µM", "setting": "PC-9 [19]", "result": 23.4, "unit": "%"}, {"measurement": "viability at 5 µM", "setting": "PC-9 [20]", "result": 63.8, "unit": "%"}, {"measurement": "Activity", "setting": "PC-9 [21]", "result": 8.15, "unit": "%"}, {"measurement": "Activity", "setting": "NCI-H1975 [22]", "result": 9.13, "unit": "%"}, {"measurement": "IC50", "setting": "KYSE-70 cell line", "result": 4.3, "unit": "µM"}, {"measurement": "Activity", "setting": "A549 [23]", "result": 2.52, "unit": "%"}, {"measurement": "Activity", "setting": "A549 [24]", "result": 81.1, "unit": "%"}, {"measurement": "Activity", "setting": "NCI-H1975 [25]", "result": 2.74, "unit": "%"}, {"measurement": "Activity", "setting": "PC-9 [26]", "result": 22.7, "unit": "%"}, {"measurement": "viability at 10 µM", "setting": "A549 [27]", "result": 15.7, "unit": "%"}]}]}
